Assay outcomes: PubChem BioAssay, several laboratories
In the library only some 1.3% were active in any assay of this set; here they are far more common.
HGIII-sPLA2 inh = human group III sPLA2 inhibitors, primary screen, biochemical, QFRET, BODIPY PC-A2 liposome substrate; Group 3 secretory phospholipase A2 (Homo sapiens), Q9NZ20; QFRET BODIPY PC-A2 liposome hydrolysis, fluorescence; inhibition, % at 12.2 µM; 370,000 compounds, 0.56% hits; AID 743126, 2013;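 active = inhibition above mean plus 3 SD of compounds lying within the high and low control bounds, cut at about 19% in these data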;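 also: 0% = median of test compound wells and 100% = no enzyme DMSO wells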
Target sequence (Q9NZ20 whole entry, looked up): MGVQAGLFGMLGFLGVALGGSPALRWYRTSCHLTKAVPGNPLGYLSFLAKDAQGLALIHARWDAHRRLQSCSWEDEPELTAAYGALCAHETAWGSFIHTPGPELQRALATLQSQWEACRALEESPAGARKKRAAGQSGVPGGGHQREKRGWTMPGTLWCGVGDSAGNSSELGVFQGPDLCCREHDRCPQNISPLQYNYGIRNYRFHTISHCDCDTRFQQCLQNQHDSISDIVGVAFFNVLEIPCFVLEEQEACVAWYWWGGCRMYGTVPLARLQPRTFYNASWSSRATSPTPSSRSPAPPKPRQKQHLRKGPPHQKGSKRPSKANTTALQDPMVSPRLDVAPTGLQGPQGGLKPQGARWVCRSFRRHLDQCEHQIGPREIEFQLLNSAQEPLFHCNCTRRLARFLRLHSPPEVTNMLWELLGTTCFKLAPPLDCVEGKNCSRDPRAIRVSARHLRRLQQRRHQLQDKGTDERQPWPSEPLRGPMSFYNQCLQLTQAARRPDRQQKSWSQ
Efflux pump inh = inhibitors of Candida efflux pumps in yeast, primary screen, S. cerevisiae, Nile Red, multiplex | inhibition, % at 10 µM | S. cerevisiae Candida pump triplex | 330,000 compounds, 0.44% hits;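 active = plate passing quality check with inhibition over a set limit, or well fluorescence over plate mean plus 4 SD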;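 also: Nile Red retained in pooled yeast measured as flow cytometry median fluorescence; 0% = buffer negative control and 100% = Enniatin B positive control; higher means more Nile Red kept so more efflux inhibition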
MT1-MMP act inh = blockers of MT1-MMP proenzyme processing, primary screen, HT1080 RFP-PRO-GFP cells, GFP/RFP fluorescence; GFP/RFP ratio fluorescence, overnight; percent of plate control window, DMSO zero; 360,000 compounds, 0.061% hits; GFP/RFP ratio change, % at 20 µM;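 active = GFP/RFP ratio change of at least 30% with cell ATP level not reduced by more than half and red fluorescence within 50% of control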
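system = RFP-PRO-GFP reporter HT1080 cells | dosing = 20 µM single dose, 1% DMSO | timing = overnight cell settling, then overnight compound exposure, 37 °C, 5% CO2 | read-out basis = GFP/RFP fluorescence ratio | controls = DMSO and RFP-L50D-GFP cell wells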
H9c2 TAG inh = inhibitors of triacylglycerol accumulation, primary screen, cell-based, uHTS, fluorescence, H9c2; H9c2 cells, Nile Red lipid (TAG) fluorescence; cells loaded with 200 µM oleic acid; inhibition, % at 12.5 µM; 230,000 compounds, 0.66% hits;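 active = pattern-corrected inhibition of lipid staining of at least 50% with the nuclear-stain viability signal not falling by more than 50%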;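 also: 0% = DMSO wells and 100% = triacsin C control wells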
Cmpd fluor yeast = flagged as fluorescent in efflux inhibitor counter-screen | shares compounds with Efflux pump inh | S. cerevisiae AD/pABC3, compound fluorescence, flow cytometry | fluorescence ratio to DMSO, % at 10 µM | 1,700 compounds, 4% hits | AID 588517;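 active = fluorescence ratio to DMSO above its plate's cutoff, the plate mean ratio plus 5 SD, cut at about 210% in these data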;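 also: unstained yeast with no Nile Red so the signal is compound autofluorescence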
Mdr1 pump inh = inhibitors of Candida albicans Mdr1 efflux, confirmation, flow cytometry, singleplex, Cherry Pick1 set; 1,700 compounds, 1% hits; inhibition, % at 10 µM; S. cerevisiae AD/CaMDR1, Nile Red efflux; shares compounds with Efflux pump inh; in the data active = inhibition above about 26%;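 also: 0% = DMSO vehicle and 100% = reference inhibitor; higher means more Nile Red retained so more efflux inhibition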
Cdr2 pump inh = inhibitors of Candida albicans Cdr2 efflux pump, confirmation, S. cerevisiae AD/CaCDR2, flow cytometry, cherry pick 1, singleplex. 1,700 compounds, 4% hits. Nile Red retention. Nile Red retention ratio vs DMSO, % at 10 µM. shares compounds with Efflux pump inh; in the data active = Nile Red retention ratio vs DMSO above about 190%;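 also: higher ratio means more blocking of Cdr2 efflux of the dye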
Cdr1 pump inh = inhibitors of Candida albicans Cdr1 efflux pump, confirmation, S. cerevisiae AD/CaCDR1, flow cytometry, cherry pick 1, singleplex; inhibition, % at 10 µM; Nile Red efflux; 1,700 compounds, 1% hits; shares compounds with Efflux pump inh;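 active = inhibition above the screen-wide mean plus twice its standard deviation, cut at about 32% in these data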
* marks the source's active call; other numbers are inactive results; / = no result shown; + = active, no number; ! = repeats disagree.

SMILES	HGIII-sPLA2 inh	Efflux pump inh	MT1-MMP act inh	H9c2 TAG inh	Cmpd fluor yeast	Mdr1 pump inh	Cdr2 pump inh	Cdr1 pump inh
Cc1nc(S(=O)(=O)Cc2ccc(Cl)cc2)nc2c1CCC2	-2	1.9*	-1	10	105	0	100	0
CCCCN(CC)C(=O)Cn1ncc2c3ccccc3n(CCC)c2c1=O	-1	0	1	/	/	/	/	/
O=C(OCCCN=C1NS(=O)(=O)c2ccccc21)c1ccc([N+](=O)[O-])cc1	3	0	-3	-5	/	/	/	/
COCC1CCN(C(=O)c2cc(COc3ccc(OC)c4ccccc34)on2)C1 (configuration not stated)	-13	7.2*	/	11	105	0	112	0
CCN1/C(=C/C=C/c2oc3ccc(-c4ccccc4)cc3[n+]2CC)Oc2ccc(-c3ccccc3)cc21	-357	+	-46	-500	/	/	/	/
COC(=O)CC#C[C@H](C)[C@@H](NS(C)(=O)=O)C1CCCCC1	-5	/	/	/	/	/	/	/
O=C(N[C@@H](Cc1cccnc1)C(=O)N1CCC[C@H]1C(=O)NCCc1ccccc1Cl)C1CC1	4	/	/	/	/	/	/	/
Cc1c(CCOC(=O)C23CC4CC(CC(C)(C4)C2)C3)sc[n+]1Cc1ccccc1	-1	1.2*	-15	-39	114	1	+	0
CCCCSCCCNC(=O)CCCN1C(=O)c2ccccc2Sc2ncccc21	-5	0	0	/	/	/	/	/
CC(=O)c1ccc(S(=O)(=O)NCCOc2ccccc2)cc1	-6	/	3	-9	/	/	/	/
Cc1ccc(-c2nnc(N)s2)cc1	7	5.5*	-1	/	113	1	105	0
O=C(NNC(=O)C1COc2ccccc2O1)c1cccc([N+](=O)[O-])c1 (configuration not stated)	1	1.2*	-2	12	107	0	97	0
COc1ccc(CNC(=O)Nc2nc(C(N)c3ccccc3)cs2)cc1 (configuration not stated)	7	/	-5	-3	/	/	/	/
CC(C)C(=O)NC(c1cccs1)c1cc([N+](=O)[O-])c2cccnc2c1O (configuration not stated)	/	0	16	/	/	/	/	/
C=CCn1c(=O)c2ccccc2n2c(SCC(=O)Nc3sc(C)c(CC)c3C(=O)OCC)nnc12	-2	0.5*	-6	23	99	0	116	0
N#Cc1ccccc1NS(=O)(=O)c1cc2c3c(c1)CCC(=O)N3CCC2	-14	0	4	-3	/	/	/	/
COc1cccc(CNC(=O)C2CCC(CNS(=O)(=O)c3cccc4cccnc34)CC2)c1OC (configuration not stated)	-7	/	/	/	/	/	/	/
Cc1ccc(-c2csc(=S)n2CC(=O)OCC(=O)NC(C)C(C)C)cc1 (configuration not stated)	-2	0.7*	1	/	91	0	101	0
COc1ccccc1NC(=O)c1c(N=Cc2c(O)ccc3ccccc23)cnn1C	11	0.4*	-4	25	110	1	103	0
O=C(Nc1ccc2ccccc2c1)C1CC2CCC1C2 (configuration not stated)	2	/	/	/	/	/	/	/
CCN(CC)S(=O)(=O)c1ccc(N2CCOCC2)c(NC(=O)CCC2CCCCC2)c1	-6	13*	8	/	101	0	94	0
CN(C)NC(=S)NC1CCS(=O)(=O)C1 (configuration not stated)	4	0	3	4	/	/	/	/
Cc1cc(NC(=O)CCC(=O)N(CC(=O)NC2CCCC2)Cc2ccc(F)cc2)no1	-7	0	2	-4	110	0	114	0
CC1Cc2ccccc2N1CC(=O)Nc1ccc2c(c1)OCO2 (configuration not stated)	-2	12*	1	/	134	1	104	1
O=C(OCc1cn(Cc2ccc(F)c(F)c2)nn1)N1CCCC1	2	/	/	/	/	/	/	/
SMILES	HGIII-sPLA2 inh	Efflux pump inh	MT1-MMP act inh	H9c2 TAG inh	Cmpd fluor yeast	Mdr1 pump inh	Cdr2 pump inh	Cdr1 pump inh
CC(C)C[C@H]1CNC(=S)N1C[C@H]1CCCN1C[C@H](Cc1ccccc1)N1C[C@H](CC(C)C)N(CCc2ccccc2)C1=S	3	/	-1	/	/	/	/	/
CC(=C/C(=O)O)/C=C/c1ccco1	1	2.4*	-1	/	99	0	94	0
O=C(O)Cc1ccc(NC(=O)c2ccc(NC(=O)c3ccco3)cc2)cc1	4	11*	2	/	107	0	100	0
Cc1c(C(=O)Nc2ccc3nc(N4CCOCC4)sc3c2)oc2ccccc12	1	0.8*	3	49	109	0	110	0
COc1ccc(-n2c(SCC(=O)Nc3ccc(Oc4ccccc4)cc3)nnc2-c2ccco2)cc1	0	/	/	/	/	/	/	/
COc1ccc(-c2nc(C(N)=O)c3[nH]c(=O)n(-c4ccccc4OC)c3n2)c(OC)c1	0	0	-5	-6	99	0	92	0
C[C@H](NC(=O)c1ccc(C(C)(C)C)cc1)C(=O)N1CCN(C/C=C/c2ccccc2)CC1	-24	0.9*	-2	45	92	0	94	0
CNC(=S)N1CCc2cc(OC)c(OC)cc2C1	9	0	3	2	108	0	106	0
Cc1ccc(NC(=S)NN(C)c2nc(C)cnc2C)cc1	4	9.6*	-2	/	89	0	108	0
CN1CCN(C2=CC3=CC(=C(C#N)C#N)CCC3CC2)CC1 (configuration not stated)	/	/	-114	-218	161	0	243*	0
S=c1[nH]c2ccc(Cl)cc2[nH]1	1	0	0	1	/	/	/	/
COc1ccccc1NS(=O)(=O)c1c(C)[nH]c(C)c1C(=O)N1CCCC1	3	1	-1	/	/	/	/	/
O=C(Cc1noc2ccccc12)NNC(=S)Nc1ccccc1	18	0	-1	-1	/	/	/	/
COCCNC(=O)c1sc2ncn(CC(=O)N3CCCCC3)c(=O)c2c1C	4	1.8*	2	-7	106	0	106	0
CCOC(=O)NN1C(=O)c2ccccc2NC1c1ccc(N(C)C)cc1 (configuration not stated)	-5	0	-1	/	/	/	/	/
CN(C)/C(CN1CCN(C=O)CC1)=C1\N=C(c2ccccc2)OC1=O	2	0.5*	-6	/	98	0	94	0
